Data on 1 compound can be found in paper PMC9301648 (ACS Omega, 2022).

SMILES strings stand for the structures.

Data set [1] deals with human coronavirus (HCoV) 229E. Kind of data set: cytopathic effect. The following applies: unidentified human coronavirus, MRC5, read-out: normalized inhibition % (25 μM). The class given is cell-based. Put shortly:
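MRC5 cells were seeded at 20,000 cells/well and grown overnight at 37 °C, 5% CO₂. Test compound diluted in assay medium was added, then HCoV 229E diluted in assay medium; final DMSO 0.5%. CPE was read by CellTiter Glo. Protection at each concentration was normalized to virus-only control. Screen at 25 μM; EC50 from full dose–response by four-parameter variable-slope nonlinear regression.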
Background: Protection from cytopathic effect is a common read-out in antiviral testing.

Data set [2] can be described thus: cytotoxicity toward MRC5 cells, same conditions without virus infection. The following applies: human. The data set is classed as cell-based. Put shortly:
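Run in parallel with the antiviral CPE assay under identical conditions without virus infection. MRC5 cells were seeded at 20,000 cells/well and cultured overnight at 37 °C, 5% CO₂. Test compound diluted in assay medium was added; final DMSO 0.5%. Viability was read by CellTiter Glo. Single-point at 25 μM; CC50 by four-parameter log(inhibitor) vs response variable-slope regression.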

As for `C=C1CC[C@@H]2[C@](C)(CO)[C@H](O)CC[C@@]2(C)[C@@H]1C/C=C1/C(=O)OC[C@H]1O` [andrographolide 1, andrographolide, reference compound], the inhibition (commonly the percentage by which the read-out fell short of the control) at 25 µM in data set [1] is 34.8%. This compound also gave a cytotoxicity at 3 days, 25 µM in data set [2] of 23.6%.
